Broadly, the IC50 is the concentration needed to halve the response being measured.

The values that follow come from ChEMBL document CHEMBL4033796, “4-Amino-7,8-dihydro-1,6-naphthyridin-5(6 H)-ones as Inhaled Phosphodiesterase Type 4 (PDE4) Inhibitors: Structural Biology and Structure-Activity Relationships” (J Med Chem, 2018).

A short description of test [1]: Inhibition of PDE4 in human whole blood PBMC assessed as reduction in LPS-induced TNFalpha production after 24 hrs by ELISA. Summed up:
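Heparinized whole blood from healthy donors was preincubated with LPS (1 μg/mL final) at 37 °C for 10 min. It was then added to compounds in DMSO and incubated 24 h at 37 °C with agitation, then centrifuged. Serum TNF-α was measured by sandwich ELISA with TMB read-out at 450 nm. Experiments were done 2−3 times and duplicates were averaged.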

Test [2] concerns the target 3',5'-cyclic-AMP phosphodiesterase 4B (Homo sapiens, UniProt Q07343). Kind of test: Inhibition of recombinant human PDE4B1 using [3H]-cAMP as substrate […] measured after 60 mins by scintillation proximity assay. Summed up: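 Compounds ranged from 10 μM to 10 pM. The reaction was started with PDE4 enzyme and run 60 min at room temperature with agitation (about 10−20% conversion), then stopped with SPA beads. [3H]-AMP was counted by scintillation.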
A general note: Scintillation proximity formats need no separation of bound from free tracer.

3',5'-cyclic-AMP phosphodiesterase 4B, sequence (Q07343 whole entry): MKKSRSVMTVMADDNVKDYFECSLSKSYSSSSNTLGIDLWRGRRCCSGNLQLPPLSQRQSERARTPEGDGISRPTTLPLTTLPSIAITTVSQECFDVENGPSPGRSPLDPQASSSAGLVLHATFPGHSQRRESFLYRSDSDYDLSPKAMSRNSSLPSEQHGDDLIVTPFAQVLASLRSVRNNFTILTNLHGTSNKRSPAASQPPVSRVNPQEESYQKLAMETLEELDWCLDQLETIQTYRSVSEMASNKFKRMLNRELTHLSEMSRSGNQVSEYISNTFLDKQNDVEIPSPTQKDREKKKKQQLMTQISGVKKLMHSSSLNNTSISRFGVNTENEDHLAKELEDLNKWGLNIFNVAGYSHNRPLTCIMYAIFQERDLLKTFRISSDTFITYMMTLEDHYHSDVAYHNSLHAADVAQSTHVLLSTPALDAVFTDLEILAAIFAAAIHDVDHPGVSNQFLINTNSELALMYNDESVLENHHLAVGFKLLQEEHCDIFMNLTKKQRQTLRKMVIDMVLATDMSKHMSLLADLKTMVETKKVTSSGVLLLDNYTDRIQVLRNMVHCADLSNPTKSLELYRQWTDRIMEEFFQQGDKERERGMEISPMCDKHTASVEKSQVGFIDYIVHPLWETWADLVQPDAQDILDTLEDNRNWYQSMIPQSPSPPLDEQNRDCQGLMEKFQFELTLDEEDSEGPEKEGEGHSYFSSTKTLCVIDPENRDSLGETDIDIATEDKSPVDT

Consider `O=C1NCCc2nc(-c3ccccc3)cc(Nc3ccc(C[C@@H](O)CO)cc3)c21`, for which the IC50 came to 0.49 nM in test [1] and 8.7 nM in test [2].

Consider `O=C1NCCc2nc(-c3ccccc3)cc(Nc3ccc4ncccc4c3)c21`, for which the IC50 was determined as 4.8 nM in test [1] and 2.3 nM in test [2].

Turning to `O=C1NCCc2nc(-c3ccccc3)cc(Nc3cccc(CO)c3)c21`, the IC50 in test [2] turned out to be 24 nM. Regarding `N#C/N=C1\NCCc2nc(-c3ccc(F)c(F)c3)cc(Nc3cccc4ncccc34)c21`, the IC50 in test [1] amounted to 17 nM; in test [2], 0.89 nM. On to `NC(=O)c1cnc(-c2ccccc2)cc1Nc1cccc2ncccc12`, for which the IC50 in test [2] came out at 35 nM. As for `O=C(NC1CC1)c1cccc(-c2cccc(-c3cc(Nc4cccc5c4ccc[n+]5[O-])c4c(n3)CCNC4=O)c2)c1`, the values for the half-maximal inhibitory concentration (IC50) in test [1] and in test [2] were 0.075 nM and 0.045 nM, respectively.

In the case of `CCOC(=O)c1ccc(-c2cccc(-c3cc(Nc4cccc(OC)c4)c4c(n3)CCNC4=O)c2)cc1`, the IC50 came to 1.2 nM in test [1] and 7.2 nM in test [2]. Turning to `O=C(NC1CC1)c1cccc(-c2cccc(-c3cc(Nc4cncc5ccccc45)c4c(n3)CCNC4=O)c2)c1`, the IC50 in test [1] was 1.1 nM; in test [2] it was 0.32 nM.

Turning to `Cn1nc(Nc2cc(-c3ccccc3)nc3c2C(=O)NCC3)c2cccnc21`, the IC50 in test [2] turned out to be 11 nM.

`COc1cccc(Nc2cc(-c3ccccc3)nc3c2C(=O)NCC3C)c1` (stereo not given): in test [2], the IC50 was found to be 640 nM.

For the compound `O=C1NCCc2nc(-c3ccccc3)cc(Nc3cccc4ccccc34)c21`, the IC50 in test [2] was 11 nM.

For `COc1cccc(Nc2cc(-c3cccc(OC)c3)nc3c2/C(=N/C#N)NCC3)c1`, in test [2], the IC50 is 13 nM. As for `COc1cccc(Nc2cc(-c3ccccc3OC)nc3c2C(=O)NCC3)c1`, in test [2], the IC50 turned out to be 32 nM. For the compound `COc1cccc(Nc2nc(-c3ccccc3)nc3c2C(=O)NCC3)c1`, the results for the IC50 in test [1] and in test [2] were 40 nM and 52 nM, respectively. With `O=C1NCCc2nc(-c3ccccc3)cc(Nc3nn(-c4ccccc4)c4ncccc34)c21`, the IC50 in test [2] came out at 56 nM.

For `COc1cccc(Nc2cc(-c3ccccc3)ncc2C(N)=O)c1`, in test [2], the half-inhibitory concentration (IC50) is 240 nM.

Take `Nc1cc(-c2ccccc2)nc2c1C(=O)NCC2`: the IC50 in test [2] came out at 2400 nM. Consider `COC(=O)c1ccc(O)c(-c2cccc(-c3cc(Nc4cccc(OC)c4)c4c(n3)CCNC4=O)c2)c1`, for which the IC50 worked out at 4.2 nM in test [1] and 5.6 nM in test [2]. For `COc1cc(Nc2cc(-c3ccccc3)nc3c2C(=O)NCC3)ccc1C(=O)O` the same measures were 9.9 nM and 2.3 nM. Consider `CNC(=O)c1cnc(-c2ccccc2)cc1Nc1cccc2ncccc12`, for which, in test [2], the IC50 was 5800 nM. `NC(=O)c1ccc(Nc2cc(-c3ccccc3)nc3c2C(=O)NCC3)cc1`: the 50% inhibitory concentration (IC50) in test [1] was determined as 4.2 nM; in test [2] it was 1.5 nM. `COc1cccc(Nc2cc(-c3ccncc3)nc3c2C(=O)NCC3)c1`: the half-maximal inhibitory concentration (IC50) was found to be 6.5 nM in test [1] and 3.6 nM in test [2].

For the compound `O=C1NCCc2nc(-c3ccccc3)cc(Nc3cccc4cnccc34)c21`, the IC50 in test [2] worked out at 14 nM. The same measure, in the same setting: to `NC(=O)c1cccc(Nc2cc(-c3ccccc3)nc3c2C(=O)NCC3)c1` belongs 12 nM; to `O=C1NCCc2nc(-c3ccccc3)cc(Nc3ccc(CCO)cc3)c21`, 12 nM; to `COc1cccc(Nc2cc(-c3cccc(OC)c3)nc3c2/C(=N/O)NCC3)c1`, 2000 nM.

As to `COc1cc(Nc2cc(-c3ccccc3)nc3c2C(=O)NCC3)cc(OC)c1`, the IC50 in test [2] stood at 27 nM.

Regarding `COc1cccc(Nc2cc(-c3cc[n+]([O-])cc3)nc3c2C(=O)NCC3)c1`, the 50% inhibitory concentration (IC50) in test [2] was 51 nM. The same measure, in the same setting: for `O=C1NCCc2nc(-c3ccccc3)cc(NCCc3ccncc3)c21` the value was 12 nM; for `COc1cccc(Nc2cc(-c3cccc(OC)c3)nc3c2C(=O)NCC3)c1`, 8.4 nM. Consider `Cc1ccncc1Nc1cc(-c2ccccc2)nc2c1C(=O)NCC2`, for which the half-maximal inhibitory concentration (IC50) in test [2] came to 42 nM. On to `O=C1NCCc2nc(-c3ccccc3)cc(NCc3ccncc3)c21`, for which the IC50 in test [2] was determined as 25 nM. `COc1cccc(Nc2cc(-c3cccc(Br)c3)nc3c2C(=O)NCC3)c1`: the IC50 in test [2] came to 8.2 nM.

`COc1cccc(Nc2cc(C3CC3)nc3c2C(=O)NCC3)c1`: the IC50 in test [2] turned out to be 8.5 nM.
